For assay [1], the system named is L1210. Description: Compound was evaluated for antitumor activity against mice implanted with lymphatic leukemia L1210 cells (10e6 tumor cells) after intraperitoneal administration of 50 mg/kg per injection. Format: functional. Conditions: Mus musculus, L1210, ip.
Assay [2] concerns L1210. The assay can be described thus: Concentration required to inhibit proliferation of cultured lymphoid leukemia L1210 cells to 50% growth over 48 hours. Conditions: Mus musculus, L1210, 48 h. Format: functional, cell-based. In a few lines:
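Cultured lymphoid leukemia L1210 cells were exposed to agent for 48 h. IC50 is the micromolar concentration that holds proliferation to 50% growth.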

For assay [3], the system named is P388. The assay can be described thus: Compound was evaluated for antitumor activity against mice implanted with lymphatic leukemia P388 cells (10e6 tumor cells) after intraperitoneal administration of 50 mg/kg per injection (1-5 days). It is filed as functional. Conditions: Mus musculus, P388, ip. The gist of the method:
(§1)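 Mice implanted ip with 10⁶ lymphocytic leukemia P388 cells; drug given ip on days 1-5. Read-out is % increase in life span (% ILS) versus untreated controls, reported at the highest nontoxic dose tested.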

The test system of assay [4] is P388. Description: Compound was evaluated for antitumor activity against mice implanted with lymphatic leukemia P388 cells (10e6 tumor cells) after intraperitoneal administration of 400 mg/kg per injection (1-5 days). Format: functional. Conditions: Mus musculus, P388, ip. In a few lines: as §1
The nature of assay [5]: Compound's concentration required to inhibit proliferation of cultured KB cells to 50% growth during 48 hours. It is filed as functional, cell-based. Conditions: Homo sapiens.
The subject of assay [6] is P388. The assay can be described thus: Compound was evaluated for antitumor activity against mice implanted with lymphatic leukemia P388 cells (10e6 tumor cells) after intraperitoneal administration of 100 mg/kg per injection. It is filed as functional. Conditions: Mus musculus, P388, ip.
In assay [7] the test system is P388. Description: Compound was evaluated for antitumor activity against mice implanted with lymphatic leukemia P388 cells (10e6 tumor cells) after intraperitoneal administration of 5 mg/kg per injection (1-5 days). It is filed as functional. Conditions: Mus musculus, P388, ip. In a few lines:
as §1

The compound `CCOC(=O)Nc1cc(NC(c2ccccc2)c2ccccc2)c([N+](=O)[O-])c(N)n1` displayed an increase in life span (ILS) at 50 mg/kg in the assay on L1210 [1] of 0%. `CCOC(=O)Nc1cc(N[C@@H](C)[C@H](O)c2ccccc2)c(N)c(N)n1` gave an IC50 with L1210 [2] of 1.3 µM. Also, the increase in life span (ILS) at 50 mg/kg in the assay on P388 [3] came to 36%. `CCOC(=O)Nc1cc(N[C@@H](C)C(=O)c2ccccc2)c([N+](=O)[O-])c(N)n1` showed a 50% inhibitory concentration (IC50) in the assay with L1210 [2] of 27 µM. In the assay with P388 [4], this compound had an increase in lifespan (ILS) at 400 mg/kg of 39%. Compound `CCOC(=O)Nc1cc(N)c(N)c(N)n1` yielded an IC50 in assay [5] of 10 µM. Also, in the assay with P388 [6], the ILS at 100 mg/kg was 0%. Consider `CCOC(=O)Nc1cc(NC(C)/C(=N/O)c2ccc(O)cc2)c([N+](=O)[O-])c(N)n1` (centres undefined), for which the half-maximal inhibitory concentration (IC50) in the assay with L1210 [2] was 18 µM. The ILS at 5 mg/kg with P388 [7] was determined as 57%.

As usually defined, the ILS is how much longer treated animals lived than controls. Lower therefore signals a small benefit in survival. As a reminder, the IC50 is the concentration that gives 50% inhibition.

The record behind these values is ChEMBL document CHEMBL1126221, “Antimitotic agents: structure-activity studies with some pyridine derivatives” (J Med Chem, 1992).
